Test results from ChEMBL document CHEMBL4011654, “Mitochondria-Targeted Lupane Triterpenoid Derivatives and Their Selective Apoptosis-Inducing Anticancer Mechanisms” (J Med Chem, 2017).
Calls of active or inactive are those of the source. The rule behind the calls is not given here.

Key:
K562 [1] = test: Cytotoxicity against human K562 cells assessed as cell growth inhibition after 48 hrs by MTT assay; assay type: functional, cell-based; conditions: K562, 48 h
Method in brief: (§1)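 Suspension cells seeded at 5000/well (HL-60 in IMDM, K562 in RPMI, both with 10% FBS) and treated. MTT then added for 4 h at 37 °C; plates centrifuged at 3000 rpm for 30 min, medium removed, DMSO added, OD570 read. IC50 taken as concentration giving 50% growth inhibition; triplicate.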

HL-60 = test: Cytotoxicity against human HL60 cells assessed as cell growth inhibition after 48 hrs by MTT assay; assay type: functional, cell-based; conditions: HL-60, 48 h; method in brief: as §1
ECa-109 cell line = test: Cytotoxicity against human ECA109 cells assessed as cell growth inhibition after 48 hrs by MTT assay; assay type: functional, cell-based; conditions: ECa-109, 48 h
Method in brief: (§2)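 Adherent cells seeded at 5000/well, left 16−24 h, then exposed 48 h at 37 °C, 5% CO2 in RPMI with 10% FBS. Medium refreshed, MTT added for 4 h at 37 °C, medium removed, formazan dissolved in DMSO, OD570 read. IC50 taken as concentration inhibiting growth by 50%; triplicate.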

A549 = test: Cytotoxicity against human A549 cells assessed as cell growth inhibition after 48 hrs by MTT assay; assay type: functional, cell-based; conditions: A549, 48 h; method in brief: as §2
HepG2 = test: Cytotoxicity against human HepG2 cells assessed as cell growth inhibition after 48 hrs by MTT assay; assay type: functional, cell-based; conditions: HepG2, 48 h; method in brief: as §2
L02 = test: Cytotoxicity against human HL-7702 cells assessed as cell growth inhibition after 48 hrs by MTT assay; assay type: cell-based; conditions: L02, 48 h; method in brief: as §2
K562 [2] = test: Antitumor activity against CM-Dil-labeled human K562 cells xenografted in wild-type zebrafish embryos assessed as reduction in cell migration at 10 ug/ml measured after 48 hrs by confocal microscopic analysis; assay type: functional, cell-based
Method in brief: (§3)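 K562 cells labelled with CM-Dil, suspended in FBS-free medium at (1 × 107)/mL and microinjected into wild-type zebrafish embryos kept at 28 °C in embryonic medium. After 4 h, embryos with the same injection spot were pooled at 15−20 per well and exposed to compound; Taxol served as positive control. At 48 h, confocal imaging gave fluorescent area (migration) and fluorescence intensity (cell number); n = 15.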

K562 [3] = test: Antitumor activity against CM-Dil-labeled human K562 cells xenografted in wild-type zebrafish embryos assessed as tumor growth inhibition at 10 ug/ml measured after 48 hrs by confocal microscopic analysis; assay type: functional, cell-based; method in brief: as §3

| Structure (SMILES) | IC50 (K562 [1]) [µM] | IC50 (HL-60) [µM] | IC50 (ECa-109 cell line) [µM] | IC50 (A549) [µM] | IC50 (HepG2) [µM] | IC50 (L02) [µM] | Activity (K562 [2]) | TGI (K562 [3]) |
| --- | --- | --- | --- | --- | --- | --- | --- | --- |
| C=C(C)[C@@H]1CC[C@]2(CO)CC[C@]3(C)[C@H](CC[C@@H]4[C@@]5(C)CC[C@H](O)C(C)(C)[C@@H]5CC[C@]43C)[C@@H]12 [BETULIN] | 12.9 | 30.9 | 26.6 | 18.2 | 10.7 | 26.8 | – | – |
| CC(=O)O[C@H]1C(=O)[C@@]2(C)[C@H]([C@H](OC(=O)c3ccccc3)[C@]3(O)C[C@H](OC(=O)[C@H](O)[C@@H](NC(=O)c4ccccc4)c4ccccc4)C(C)=C1C3(C)C)[C@]1(OC(C)=O)CO[C@@H]1C[C@@H]2O | – | – | – | – | – | – | Active | Active |
| C=C(C)[C@@H]1CC[C@]2(COC(=O)CCCC[P+](c3ccccc3)(c3ccccc3)c3ccccc3)CC[C@]3(C)[C@H](CC[C@@H]4[C@@]5(C)CC[C@H](OC(C)=O)C(C)(C)[C@@H]5CC[C@]43C)[C@@H]12 | 0.62 | 0.58 | 1.41 | 0.83 | 2.42 | 7.18 | – | – |
| C=C(C)[C@@H]1CC[C@]2(C(=O)OC)CC[C@]3(C)[C@H](CC[C@@H]4[C@@]5(C)CC[C@H](OC(=O)CCCC[P+](c6ccccc6)(c6ccccc6)c6ccccc6)C(C)(C)[C@@H]5CC[C@]43C)[C@@H]12 | 3.58 | 3.11 | 4.75 | 4.99 | 4.35 | 6.3 | – | – |
| C=C(C)[C@@H]1CC[C@]2(C(=O)O)CC[C@]3(C)[C@H](CC[C@@H]4[C@@]5(C)CC[C@H](O)C(C)(C)[C@@H]5CC[C@]43C)[C@@H]12 [BETULINIC ACID] | 22 | 18.5 | 28.1 | 17.1 | 25.3 | 35.1 | – | – |
